4 compounds from ChEMBL document CHEMBL1155278, “3,4-Diaryl-isoxazoles and -imidazoles as potent dual inhibitors of p38alpha mitogen activated protein kinase and casein kinase 1delta” (J Med Chem, 2009) can be followed below.

Test [1] has as its target MAP kinase-interacting serine/threonine-protein kinase 2 (Homo sapiens) (UniProt Q9HBH9). As to the kind of experiment: Inhibition of MNK2 assessed as residual activity at 10 uM by Cherenkov counting relative to control in presence of 50 uM ATP.
Test [2] can be described thus: Inhibition of PKA assessed as residual activity at 10 uM by Cherenkov counting relative to control in presence of 20 uM ATP. The procedure, abridged: (§1)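 Single-concentration profiling at 10 μM in a 78-kinase panel. Kinase activity is expressed as a percentage of control assays run without compound.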
Test [3] has as its target Rho-associated protein kinase 2 (Homo sapiens) (UniProt O75116). As to the kind of experiment: Inhibition of ROCK2 assessed as residual activity at 10 uM by Cherenkov counting relative to control in presence of 20 uM ATP. The method, boiled down: as §1
Test [4] has as its target Serine/threonine-protein kinase Nek6 (Homo sapiens) (UniProt Q9HC98). As to the kind of experiment: Inhibition of NEK6 assessed as residual activity at 10 uM by Cherenkov counting relative to control in presence of 50 uM ATP.
Test [5] has as its target Tyrosine-protein kinase Lck (Homo sapiens) (UniProt P06239). As to the kind of experiment: Inhibition of Lck assessed as residual activity at 10 uM by Cherenkov counting relative to control in presence of 50 uM ATP.
The target of test [6] is Serine/threonine-protein kinase pim-1 (Homo sapiens) (UniProt P11309). The test can be described thus: Inhibition of PIM1 assessed as residual activity at 10 uM by Cherenkov counting relative to control in presence of 20 uM ATP.
Chain of Serine/threonine-protein kinase pim-1 (Homo sapiens) (P11309 whole entry, looked up): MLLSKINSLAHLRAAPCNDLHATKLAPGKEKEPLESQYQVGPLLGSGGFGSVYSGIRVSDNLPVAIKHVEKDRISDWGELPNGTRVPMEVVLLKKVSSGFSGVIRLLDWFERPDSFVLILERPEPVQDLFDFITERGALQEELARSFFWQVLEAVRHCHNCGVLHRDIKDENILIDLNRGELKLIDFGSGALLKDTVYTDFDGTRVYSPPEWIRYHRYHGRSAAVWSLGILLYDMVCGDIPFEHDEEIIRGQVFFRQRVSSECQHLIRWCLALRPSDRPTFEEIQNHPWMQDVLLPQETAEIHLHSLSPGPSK
Test [7] deals with Mitogen-activated protein kinase 3 (Homo sapiens) (UniProt P27361). As to the kind of experiment: Inhibition of ERK1 assessed as residual activity at 0.1 uM by Cherenkov counting relative to control in presence of 5 uM ATP. The method, boiled down:
(§2)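 Single-concentration screen at 0.1 µM across a panel of 76 protein kinases. Each kinase was run at an ATP concentration approximating its ATP Km. Results are % mean residual activity versus control assays without compound (n = 3 ± SD).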

The target of test [8] is T1, Serine/threonine-protein kinase Sgk1 (Homo sapiens) (UniProt O00141).
T1 sequence (whole entry): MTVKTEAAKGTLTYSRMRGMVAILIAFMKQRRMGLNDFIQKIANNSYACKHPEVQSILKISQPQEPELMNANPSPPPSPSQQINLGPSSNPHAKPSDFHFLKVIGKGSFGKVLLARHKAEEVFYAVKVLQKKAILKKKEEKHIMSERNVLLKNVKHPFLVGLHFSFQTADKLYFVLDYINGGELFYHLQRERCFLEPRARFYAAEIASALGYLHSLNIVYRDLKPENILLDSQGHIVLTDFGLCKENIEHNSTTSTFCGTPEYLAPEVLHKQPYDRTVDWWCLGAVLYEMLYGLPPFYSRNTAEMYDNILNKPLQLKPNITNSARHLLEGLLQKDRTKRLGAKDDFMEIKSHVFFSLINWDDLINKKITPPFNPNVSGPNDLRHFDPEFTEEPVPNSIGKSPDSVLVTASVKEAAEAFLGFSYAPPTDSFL
The test can be described thus: Inhibition of SGK1 assessed as residual activity at 0.1 uM by Cherenkov counting relative to control in presence of 20 uM ATP. The method, boiled down: (§3)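 Single-concentration screen at 0.1 μM in a 76-kinase panel. ATP for each kinase was set near its Km for ATP. Residual activity is given as a percentage of control assays without compound, mean of n = 3 ± SD.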

Test [9] addresses Myosin light chain kinase, smooth muscle (Homo sapiens) (UniProt Q15746). As to the kind of experiment: Inhibition of smooth muscle MLCK assessed as residual activity at 0.1 uM by Cherenkov counting relative to control in presence of 50 uM ATP. The procedure, abridged:
as §3

The target of test [10] is Dual specificity tyrosine-phosphorylation-regulated kinase 1A (Homo sapiens) (UniProt Q13627). As to the kind of experiment: Inhibition of DYRK1A assessed as residual activity at 0.1 uM by Cherenkov counting relative to control in presence of 50 uM ATP. The method, boiled down: as §2
For test [11], the target named is T2, Serine/threonine-protein kinase D1 (Homo sapiens) (UniProt Q15139).
T2 sequence (whole entry): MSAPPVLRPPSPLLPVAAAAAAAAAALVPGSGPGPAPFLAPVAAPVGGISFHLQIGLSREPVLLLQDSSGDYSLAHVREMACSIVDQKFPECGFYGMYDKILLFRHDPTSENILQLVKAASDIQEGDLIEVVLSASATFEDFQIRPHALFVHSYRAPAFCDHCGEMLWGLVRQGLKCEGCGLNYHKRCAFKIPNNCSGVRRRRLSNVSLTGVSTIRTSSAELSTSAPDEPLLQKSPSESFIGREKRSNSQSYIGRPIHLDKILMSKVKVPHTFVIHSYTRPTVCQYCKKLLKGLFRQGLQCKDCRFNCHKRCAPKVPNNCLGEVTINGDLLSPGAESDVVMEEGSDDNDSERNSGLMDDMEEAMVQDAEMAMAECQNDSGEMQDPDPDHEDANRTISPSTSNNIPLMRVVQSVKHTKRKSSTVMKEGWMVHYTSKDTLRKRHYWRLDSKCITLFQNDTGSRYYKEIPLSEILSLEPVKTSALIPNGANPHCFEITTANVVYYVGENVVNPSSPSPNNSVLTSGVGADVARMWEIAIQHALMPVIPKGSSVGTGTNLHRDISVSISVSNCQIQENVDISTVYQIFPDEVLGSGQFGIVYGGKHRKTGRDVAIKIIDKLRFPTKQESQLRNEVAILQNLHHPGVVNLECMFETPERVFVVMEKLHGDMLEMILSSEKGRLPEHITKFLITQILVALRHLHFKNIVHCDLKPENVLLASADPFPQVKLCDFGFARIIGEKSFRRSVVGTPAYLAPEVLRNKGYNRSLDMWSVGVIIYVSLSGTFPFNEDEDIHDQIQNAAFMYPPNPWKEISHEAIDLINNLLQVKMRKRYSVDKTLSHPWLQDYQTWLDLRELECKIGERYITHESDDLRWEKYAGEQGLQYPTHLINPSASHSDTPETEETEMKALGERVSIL
The test can be described thus: Inhibition of PKD1 assessed as residual activity at 0.1 uM by Cherenkov counting relative to control in presence of 50 uM ATP. The procedure, abridged:
as §3

Test [12] addresses Serine/threonine-protein kinase PAK 6 (Homo sapiens) (UniProt Q9NQU5). As to the kind of experiment: Inhibition of PAK6 assessed as residual activity at 0.1 uM by Cherenkov counting relative to control in presence of 20 uM ATP. The procedure, abridged:
(§4)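 Single-concentration selectivity screen at 0.1 μM against a panel of 76 protein kinases. Each kinase was run at an ATP level approximating its Km for ATP. Output is mean residual activity as % of the control assay without compound, n = 3 ± SD.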

Test [13] in a line: Inhibition of PKA assessed as residual activity at 0.1 uM by Cherenkov counting relative to control in presence of 20 uM ATP. The procedure, abridged:
as §4

The target in test [14] is Serine/threonine-protein kinase pim-1 (Homo sapiens) (UniProt P11309). The test can be described thus: Inhibition of PIM1 assessed as residual activity at 0.1 uM by Cherenkov counting relative to control in presence of 20 uM ATP. The procedure, abridged: as §4
Test [15] has as its target Fibroblast growth factor receptor 1 (Homo sapiens) (UniProt P11362). The test can be described thus: Inhibition of FGFR1 assessed as residual activity at 0.1 uM by Cherenkov counting relative to control in presence of 20 uM ATP. The procedure, abridged:
as §2

Structures are written as SMILES.

Chain of Myosin light chain kinase, smooth muscle (Homo sapiens) (Q15746 whole entry): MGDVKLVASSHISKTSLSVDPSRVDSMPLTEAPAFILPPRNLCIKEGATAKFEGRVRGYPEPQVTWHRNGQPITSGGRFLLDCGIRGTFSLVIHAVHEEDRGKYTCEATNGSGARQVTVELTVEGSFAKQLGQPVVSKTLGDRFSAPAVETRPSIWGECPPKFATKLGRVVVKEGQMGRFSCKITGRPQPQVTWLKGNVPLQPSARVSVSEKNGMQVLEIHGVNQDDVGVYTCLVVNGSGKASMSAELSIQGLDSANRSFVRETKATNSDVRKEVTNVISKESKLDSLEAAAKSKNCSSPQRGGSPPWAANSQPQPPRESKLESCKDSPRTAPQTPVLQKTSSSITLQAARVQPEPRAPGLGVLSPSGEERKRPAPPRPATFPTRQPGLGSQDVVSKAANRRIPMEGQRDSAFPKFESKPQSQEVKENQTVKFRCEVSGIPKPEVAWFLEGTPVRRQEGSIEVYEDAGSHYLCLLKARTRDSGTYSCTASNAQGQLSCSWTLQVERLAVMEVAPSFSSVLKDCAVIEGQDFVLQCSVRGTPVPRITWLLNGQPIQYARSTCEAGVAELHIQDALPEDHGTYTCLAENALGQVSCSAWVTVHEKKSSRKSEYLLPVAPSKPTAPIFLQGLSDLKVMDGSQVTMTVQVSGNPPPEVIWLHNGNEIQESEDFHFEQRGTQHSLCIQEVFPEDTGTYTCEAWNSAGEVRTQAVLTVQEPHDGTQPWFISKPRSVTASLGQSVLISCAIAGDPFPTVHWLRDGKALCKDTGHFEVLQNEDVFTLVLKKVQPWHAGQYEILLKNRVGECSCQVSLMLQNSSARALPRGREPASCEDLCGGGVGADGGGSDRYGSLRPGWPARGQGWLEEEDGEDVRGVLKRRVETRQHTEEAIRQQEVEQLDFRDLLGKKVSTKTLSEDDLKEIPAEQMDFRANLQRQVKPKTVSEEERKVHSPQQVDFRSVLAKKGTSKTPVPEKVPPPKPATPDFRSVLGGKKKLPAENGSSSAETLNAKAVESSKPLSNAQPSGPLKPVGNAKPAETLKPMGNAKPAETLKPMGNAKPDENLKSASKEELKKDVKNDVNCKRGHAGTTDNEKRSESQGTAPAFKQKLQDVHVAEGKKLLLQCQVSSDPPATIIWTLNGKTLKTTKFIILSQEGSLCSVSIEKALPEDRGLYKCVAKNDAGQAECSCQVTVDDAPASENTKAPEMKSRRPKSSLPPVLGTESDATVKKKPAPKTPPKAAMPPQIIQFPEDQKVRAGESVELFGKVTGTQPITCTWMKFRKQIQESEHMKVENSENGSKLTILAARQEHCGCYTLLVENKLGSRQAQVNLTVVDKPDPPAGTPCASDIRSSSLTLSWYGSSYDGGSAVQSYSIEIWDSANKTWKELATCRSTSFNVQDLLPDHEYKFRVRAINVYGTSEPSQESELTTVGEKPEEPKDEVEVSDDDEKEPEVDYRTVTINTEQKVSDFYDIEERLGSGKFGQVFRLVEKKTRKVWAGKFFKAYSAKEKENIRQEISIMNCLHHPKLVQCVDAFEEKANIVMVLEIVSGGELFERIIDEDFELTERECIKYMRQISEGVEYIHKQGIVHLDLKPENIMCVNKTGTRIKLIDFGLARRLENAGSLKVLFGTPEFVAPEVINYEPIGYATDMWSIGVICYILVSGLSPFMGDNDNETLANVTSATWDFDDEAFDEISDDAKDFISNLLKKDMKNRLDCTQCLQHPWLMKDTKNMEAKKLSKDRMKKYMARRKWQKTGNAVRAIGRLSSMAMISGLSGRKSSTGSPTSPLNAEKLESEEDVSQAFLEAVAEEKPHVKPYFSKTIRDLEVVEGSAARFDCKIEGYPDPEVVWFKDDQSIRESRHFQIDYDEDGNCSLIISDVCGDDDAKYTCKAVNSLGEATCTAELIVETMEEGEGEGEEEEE
Chain of Fibroblast growth factor receptor 1 (Homo sapiens) (P11362 22-822 limits assumed): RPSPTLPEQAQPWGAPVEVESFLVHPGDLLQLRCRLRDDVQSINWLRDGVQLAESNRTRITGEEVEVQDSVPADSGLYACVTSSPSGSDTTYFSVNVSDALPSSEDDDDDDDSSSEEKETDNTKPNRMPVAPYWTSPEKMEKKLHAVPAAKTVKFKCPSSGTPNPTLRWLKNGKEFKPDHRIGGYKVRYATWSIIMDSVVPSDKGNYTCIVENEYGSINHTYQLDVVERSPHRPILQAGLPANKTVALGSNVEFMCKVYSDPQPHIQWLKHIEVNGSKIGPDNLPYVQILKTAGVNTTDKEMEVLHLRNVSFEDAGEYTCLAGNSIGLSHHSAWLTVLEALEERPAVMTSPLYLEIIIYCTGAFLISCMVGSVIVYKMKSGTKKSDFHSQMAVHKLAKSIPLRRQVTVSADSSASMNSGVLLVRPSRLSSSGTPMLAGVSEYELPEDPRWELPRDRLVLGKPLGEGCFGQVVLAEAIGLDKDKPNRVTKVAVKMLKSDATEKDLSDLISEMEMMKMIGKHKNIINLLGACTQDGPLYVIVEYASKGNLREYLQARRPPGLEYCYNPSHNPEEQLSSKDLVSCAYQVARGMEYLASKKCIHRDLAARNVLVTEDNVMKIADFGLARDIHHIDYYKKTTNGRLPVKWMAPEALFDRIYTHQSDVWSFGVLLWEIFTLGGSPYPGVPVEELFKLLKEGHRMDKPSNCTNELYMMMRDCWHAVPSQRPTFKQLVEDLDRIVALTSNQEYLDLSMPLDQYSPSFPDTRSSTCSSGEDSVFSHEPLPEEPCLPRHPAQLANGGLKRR
Chain of Tyrosine-protein kinase Lck (Homo sapiens) (P06239 2-509 limits assumed): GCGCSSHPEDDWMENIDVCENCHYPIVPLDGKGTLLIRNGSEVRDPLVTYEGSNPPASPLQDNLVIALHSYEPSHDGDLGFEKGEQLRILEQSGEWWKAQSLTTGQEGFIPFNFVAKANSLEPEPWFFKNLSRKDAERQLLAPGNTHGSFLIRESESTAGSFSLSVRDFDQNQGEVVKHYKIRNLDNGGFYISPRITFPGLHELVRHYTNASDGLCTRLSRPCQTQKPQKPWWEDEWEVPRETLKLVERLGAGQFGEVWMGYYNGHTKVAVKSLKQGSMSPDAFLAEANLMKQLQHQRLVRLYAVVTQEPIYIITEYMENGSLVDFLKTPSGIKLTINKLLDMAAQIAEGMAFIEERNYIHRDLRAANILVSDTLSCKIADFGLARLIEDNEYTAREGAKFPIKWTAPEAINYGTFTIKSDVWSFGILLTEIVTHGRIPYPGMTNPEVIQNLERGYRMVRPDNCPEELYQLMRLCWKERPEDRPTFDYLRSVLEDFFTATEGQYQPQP
Chain of Mitogen-activated protein kinase 3 (Homo sapiens) (P27361 whole entry): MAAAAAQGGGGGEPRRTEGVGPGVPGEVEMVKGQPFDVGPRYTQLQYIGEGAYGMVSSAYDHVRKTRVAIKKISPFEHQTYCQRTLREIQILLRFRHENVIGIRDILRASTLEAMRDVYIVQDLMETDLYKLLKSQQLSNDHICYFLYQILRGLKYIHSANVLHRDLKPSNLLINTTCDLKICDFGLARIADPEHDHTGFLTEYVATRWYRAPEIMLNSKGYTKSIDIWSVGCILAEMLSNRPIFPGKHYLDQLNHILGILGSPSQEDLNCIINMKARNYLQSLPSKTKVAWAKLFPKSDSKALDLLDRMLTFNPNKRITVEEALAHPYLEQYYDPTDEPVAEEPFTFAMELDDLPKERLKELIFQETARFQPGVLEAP
Chain of Serine/threonine-protein kinase Nek6 (Homo sapiens) (Q9HC98 whole entry): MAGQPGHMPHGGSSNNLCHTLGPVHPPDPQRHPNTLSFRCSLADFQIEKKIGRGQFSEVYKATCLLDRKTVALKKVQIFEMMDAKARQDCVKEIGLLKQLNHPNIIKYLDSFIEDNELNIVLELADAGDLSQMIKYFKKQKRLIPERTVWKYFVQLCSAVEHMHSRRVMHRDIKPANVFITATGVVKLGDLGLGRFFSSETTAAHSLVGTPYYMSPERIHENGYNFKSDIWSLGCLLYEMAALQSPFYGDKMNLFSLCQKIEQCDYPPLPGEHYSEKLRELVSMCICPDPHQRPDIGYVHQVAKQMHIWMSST
Chain of Serine/threonine-protein kinase PAK 6 (Homo sapiens) (Q9NQU5 whole entry, looked up): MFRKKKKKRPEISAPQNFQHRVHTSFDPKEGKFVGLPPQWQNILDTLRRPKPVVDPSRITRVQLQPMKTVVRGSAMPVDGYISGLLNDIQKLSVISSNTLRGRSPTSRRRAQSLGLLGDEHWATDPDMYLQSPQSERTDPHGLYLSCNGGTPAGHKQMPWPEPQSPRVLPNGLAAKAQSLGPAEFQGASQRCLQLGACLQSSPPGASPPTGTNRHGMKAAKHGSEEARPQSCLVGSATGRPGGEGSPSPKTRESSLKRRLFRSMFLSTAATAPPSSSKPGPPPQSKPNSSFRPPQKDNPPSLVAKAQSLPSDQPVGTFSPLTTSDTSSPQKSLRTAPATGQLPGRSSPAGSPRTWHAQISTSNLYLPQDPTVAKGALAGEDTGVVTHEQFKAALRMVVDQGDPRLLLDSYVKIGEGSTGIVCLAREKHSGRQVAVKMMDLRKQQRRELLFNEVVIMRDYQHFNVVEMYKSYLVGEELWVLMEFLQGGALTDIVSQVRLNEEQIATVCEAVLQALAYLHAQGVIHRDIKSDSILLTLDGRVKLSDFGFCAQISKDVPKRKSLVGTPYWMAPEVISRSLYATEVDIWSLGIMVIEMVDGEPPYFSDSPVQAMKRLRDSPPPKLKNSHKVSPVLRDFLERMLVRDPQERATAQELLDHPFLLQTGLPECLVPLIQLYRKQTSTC

Regarding `CC(C)c1noc(-c2ccc(F)cc2)c1-c1ccncc1`, the Activity in test [1] was 101%; in test [2], 90%; in test [3], 77%; in [4], 108%; in test [5], 64%; in test [6], 89%.
As to `CC(C)c1onc(-c2ccc(F)cc2)c1-c1ccncc1`, the Activity in test [1] turned out to be 110%; in [2], 28%; in [3] it was 76%; in test [4] it was 112%; in test [5] it was 42%; in test [6], 100%.
Consider `COc1ccc(/C=C/C(=O)Nc2cc(-c3[nH]c(SC)nc3-c3ccc(F)cc3)ccn2)c(OC)c1`, for which the Activity amounted to 94% in test [7]; 87% in [8]; 82% in test [9]; 78% in test [10]; 88% in test [11]; 76% in test [12]. In addition, the Activity in [13] amounted to 84%; in test [14], 98%; in test [15], 50%.
With `COc1ccc(/C=C/C(=O)Nc2cc(-c3[nH]c([S+](C)[O-])nc3-c3ccc(F)cc3)ccn2)c(OC)c1` (stereo not given), the Activity came out at 101% in test [7]; 87% in [8]; 93% in test [9]; 86% in [10]; 97% in test [11]; 84% in test [12]. The values for the Activity in test [13], in test [14] and in test [15] were 92%, 109% and 50%, respectively.
